In ChEMBL document CHEMBL2163316, “Discovery of (S)-6-(3-cyclopentyl-2-(4-(trifluoromethyl)-1H-imidazol-1-yl)propanamido)nicotinic acid as a hepatoselective glucokinase activator clinical candidate for treating type 2 diabetes mellitus” (J Med Chem, 2012):
Converted amounts (≈) assume the structure as drawn.

Experiments:
[1] = Volume of distribution at steady state in monkey at 0.5 mg/kg, iv; assay type: ADME, organism-based, Macaca mulatta; parameters: dose 0.5 mg/kg, route intravenous; details: rhesus monkey, in vivo, read-out: Vdss
In short: (§1)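 Pharmacokinetic parameters are the geometric mean of n = 2 animals per group unless otherwise noted.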

[2] = Ratio of free drug uptake in pancreas to plasma of Wistar rat at 100 mg/kg, po administered for 28 days measured 4 hrs post last dosing; assay type: ADME, organism-based; parameters: dose 100 mg/kg, route oral
In short: (§2)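 Oral repeat dosing: rats for 28 days, dogs for 4 days. Plasma, liver, pancreas and brain were sampled at 4 h postdose on the last day. Ratios use free drug concentrations, converted with unbound fractions from equilibrium dialysis (plasma at 50 μM, tissues at 1 μM). BLQ = below limit of quantification.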

[3] = test system: Rhesus monkey; assay: fCmax in monkey at 3 mg/kg, po; assay type: ADME, organism-based, Macaca mulatta; parameters: dose 3 mg/kg, route oral; details: in vivo
[4] = test system: Rattus norvegicus; assay: fAUC (0 to 24 hrs) in rat at 1 mg/kg, iv; assay type: ADME, organism-based; parameters: dose 1 mg/kg, route intravenous; details: in vivo
[5] = test system: Canis familiaris; assay: fCmax in dog at 1 mg/kg, iv; assay type: ADME, organism-based, Canis lupus familiaris; parameters: dose 1 mg/kg, route intravenous; details: in vivo
[6] = Oral bioavailability in dog at 5 mg/kg; assay type: ADME, organism-based, Canis lupus familiaris; details: in vivo
[7] = test system: Canis familiaris; assay: fAUC (0 to 24 hrs) in dog at 5 mg/kg, po; assay type: ADME, organism-based, Canis lupus familiaris; parameters: dose 5 mg/kg, route oral; details: in vivo
[8] = Ratio of free drug uptake in brain to plasma of dog at 50 mg/kg, po administered for 4 days measured 4 hrs post last dosing; assay type: ADME, organism-based, Canis lupus familiaris; parameters: dose 50 mg/kg, route oral; details: read-out: BPR; in short: as §2
[9] = test system: Rhesus monkey; assay: fAUC (0 to 24 hrs) in monkey at 3 mg/kg, po; assay type: ADME, organism-based, Macaca mulatta; parameters: dose 3 mg/kg, route oral; details: in vivo
[10] = Ratio of free drug uptake in brain to plasma of Wistar rat at 100 mg/kg, po administered for 28 days measured 4 hrs post last dosing; assay type: ADME, organism-based; parameters: dose 100 mg/kg, route oral; details: BLD = below limit of detection; in short: as §2
[11] = Thermodynamic solubility of the compound at pH 6.5; assay type: physicochemical; details: buffer, read-out: Therm_solubility
[12] = test system: Rattus norvegicus; assay: fCmax in rat at 5 mg/kg, po; assay type: ADME, organism-based; parameters: dose 5 mg/kg, route oral; details: in vivo
[13] = test system: Canis familiaris; assay: fAUC (0 to 24 hrs) in dog at 1 mg/kg, iv; assay type: ADME, organism-based, Canis lupus familiaris; parameters: dose 1 mg/kg, route intravenous; details: in vivo
[14] = Volume of distribution at steady state in rat at 1 mg/kg, iv; assay type: ADME, organism-based; parameters: dose 1 mg/kg, route intravenous; details: in vivo, read-out: Vdss; in short: as §1
[15] = Renal excretion in rat; assay type: ADME, organism-based, Kidney; details: urine, read-out: Drug excretion
[16] = test system: Rattus norvegicus; assay: fAUC (0 to 24 hrs) in rat at 5 mg/kg, po; assay type: ADME, organism-based; parameters: dose 5 mg/kg, route oral; details: in vivo
[17] = test system: Rattus norvegicus; assay: fCmax in rat at 1 mg/kg, iv; assay type: ADME, organism-based; parameters: dose 1 mg/kg, route intravenous; details: in vivo
[18] = test system: Rhesus monkey; assay: fAUC (0 to 24 hrs) in monkey at 0.5 mg/kg, iv; assay type: ADME, organism-based, Macaca mulatta; parameters: dose 0.5 mg/kg, route intravenous; details: in vivo
[19] = Oral bioavailability in rat at 5 mg/kg; assay type: ADME, organism-based; details: in vivo; in short: as §1
[20] = Ratio of free drug uptake in liver to plasma of Wistar rat at 100 mg/kg, po administered for 28 days measured 4 hrs post last dosing; assay type: ADME, organism-based; parameters: dose 100 mg/kg, route oral; in short: as §2
[21] = Ratio of free drug uptake in pancreas to plasma of dog at 50 mg/kg, po administered for 4 days measured 4 hrs post last dosing; assay type: ADME, organism-based, Canis lupus familiaris; parameters: dose 50 mg/kg, route oral; in short: as §2
[22] = test system: Rhesus monkey; assay: fCmax in monkey at 0.5 mg/kg, iv; assay type: ADME, organism-based, Macaca mulatta; parameters: dose 0.5 mg/kg, route intravenous; details: in vivo
[23] = Fraction absorbed in portal vein cannulated rat at 5 mg/kg, po; details: in vivo, read-out: Fabs
[24] = Volume of distribution at steady state in dog at 1 mg/kg, iv; assay type: ADME, organism-based, Canis lupus familiaris; parameters: dose 1 mg/kg, route intravenous; details: in vivo, read-out: Vdss; in short: as §1
[25] = Oral bioavailability in monkey at 3 mg/kg; assay type: ADME, organism-based, Macaca mulatta; details: rhesus monkey, in vivo; in short: as §1
[26] = Ratio of free drug uptake in liver to plasma of dog at 50 mg/kg, po administered for 4 days measured 4 hrs post last dosing; assay type: ADME, organism-based, Canis lupus familiaris; parameters: dose 50 mg/kg, route oral; in short: as §2
[27] = test system: Canis familiaris; assay: fCmax in dog at 5 mg/kg, po; assay type: ADME, organism-based, Canis lupus familiaris; parameters: dose 5 mg/kg, route oral; details: in vivo
[28] = Kinetic solubility of the compound; assay type: physicochemical; details: read-out: Kinetic_solubility
[29] = Drug excretion in rat bile; assay type: ADME, tissue-based; details: read-out: Drug excretion

- Vd [1]: 0.7 L/kg
- Kp uu at 4 h [2]: 0.14
- fCmax [3]: 13.6 ng/mL
- fAUC [4]: 34.7 ng·h/mL
- fCmax [5]: 479 ng/mL
- bioavailability [6]: 18%
- fAUC [7]: 72.6 ng·h/mL
- Kp uu at 4 h [8]: 0.009
- fAUC [9]: 94.7 ng·h/mL
- BPR [10]: BLD
- solubility thermodynamic [11]: 4200 µg/mL (≈ 10.6 mM)
- fCmax [12]: 5.4 ng/mL
- fAUC [13]: 79.1 ng·h/mL
- Vd [14]: 2 L/kg
- dose excreted [15]: 11%
- fAUC [16]: 30.3 ng·h/mL
- fCmax [17]: 176 ng/mL
- fAUC [18]: 46.2 ng·h/mL
- bioavailability [19]: 18%
- Kp uu at 4 h [20]: 10.5
- Kp uu at 4 h [21]: 0.25
- fCmax [22]: 219 ng/mL
- Fa [23]: 53%
- Vd [24]: 1.6 L/kg
- bioavailability [25]: 35%
- Kp uu at 4 h [26]: 14.5
- fCmax [27]: 23.3 ng/mL
- solubility kinetic [28]: 524 µM (≈ 208 µg/mL)
- dose excreted [29]: 62%
Compound: O=C(O)c1ccc(NC(=O)[C@H](CC2CCCC2)n2cnc(C(F)(F)F)c2)nc1 [PF-04991532]
